pIC50: −log10 of the molar value. In brackets after ≈: the same amount, converted by molar mass. Activity calls are given as the source filed them. The rule behind the calls is not given here.

The test system of data set [1] is Human alphaherpesvirus 2. Kind of data set: Antiviral activity against HSV-2 G infected in HEL cells assessed as inhibition of virus-induced cytopathicity. In kind it is functional, organism-based. To be noted: strain G. Put shortly:
(§1)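 Confluent monolayers (HEL, Vero, HeLa or CrFK, as applicable) were inoculated with 100 CCID50 of virus, with 1 CCID50 being the dose that infects 50% of cultures. Infection ran in the presence of varying compound concentrations. Inhibition of virus-induced cytopathicity was scored against infected cultures left untreated.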
For orientation: Protection from cytopathic effect is a common read-out in antiviral testing.

The subject of data set [2] is Human alphaherpesvirus 1. The experiment in a line: Antiviral activity against HSV-1 KOS infected in HEL cells assessed as inhibition of virus-induced cytopathicity. In kind it is functional, organism-based. Put shortly:
as §1

The nature of data set [3]: Solubility of the compound in octanol at pH 7.4 by HPLC analysis. In kind it is physicochemical.
Data set [4] in a line: n-octanol-PBS buffer distribution coefficient, log D of the compound at pH 7.4 after 24 hrs by HPLC analysis. The class given is physicochemical.
Data set [5] is described as follows: Aqueous solubility of the compound in PBS buffer at pH 7.4 after 24 hrs by HPLC analysis. In kind it is physicochemical. To be noted: pH 7.4, 24 h.
A short description of data set [6]: Cytotoxicity against cat CRFK cells assessed as cell viability by MTS assay. In kind it is cell-based, Felis catus. Put shortly:
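CRFK cells were exposed to varying sample concentrations. Cell viability was measured with the colorimetric formazan-based MTS assay, and the 50% cytotoxic concentration (CC50) was derived from it.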
A general note: Tetrazolium assays rely on reduction of a dye to a coloured formazan, in cell work by metabolically active cells.

Data set [7] in a line: Cytotoxicity against human HeLa cells assessed as alteration of cell morphology by microscopic analysis. As to conditions: read-out: MIC. In kind it is cell-based. Put shortly:
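Cells (Vero, HEL, MDCK or HeLa) were exposed to a range of sample concentrations. The value reported is the concentration required to cause a microscopically detectable alteration of normal cell morphology.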

The test system of data set [8] is Plasmodium falciparum. The experiment in a line: Antiplasmodial activity against chloroquine-sensitive asexual erythrocytic stage of Plasmodium falciparum D10 assessed as parasite growth inhibition by lactate dehydrogenase assay. In kind it is functional, organism-based. Put shortly:
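Parasite lactate dehydrogenase assay (modified Makler method). Samples held as 20 mg/mL stocks in DMSO, diluted on test day. Full dose-response: starting at 10 μg/mL, 2-fold serial dilution in complete medium over 10 concentrations down to 0.02 μg/mL. Chloroquine, artesunate and MMV390048 served as references. IC50 from nonlinear dose-response curve fitting; mean of three independent experiments.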

Data set [9] relates to Felid alphaherpesvirus 1. Kind of data set: Antiviral activity against Feline herpesvirus infected in cat CRFK cells assessed as inhibition of virus-induced cytopathicity. The class given is functional, organism-based. Put shortly: as §1
In data set [10] the test system is Feline coronavirus. Kind of data set: Antiviral activity against Feline coronavirus infected in cat CRFK cells assessed as inhibition of virus-induced cytopathicity. In kind it is functional, organism-based. Put shortly: as §1
For data set [11], the system named is Human alphaherpesvirus 3. The experiment in a line: Antiviral activity against Varicella-zoster virus infected in HEL cells assessed as inhibition of virus-induced cytopathicity. The class given is functional, organism-based.
Data set [12] deals with Human betaherpesvirus 5. The experiment in a line: Antiviral activity against Cytomegalovirus Davis infected in HEL cells assessed as inhibition of virus-induced cytopathicity. In kind it is functional, organism-based.
Data set [13] has as its system Human betaherpesvirus 5. Kind of data set: Antiviral activity against Cytomegalovirus AD169 infected in HEL cells assessed as inhibition of virus-induced cytopathicity. In kind it is functional, organism-based.
For data set [14], the system named is Respiratory syncytial virus. Kind of data set: Antiviral activity against Respiratory syncytial virus infected in human HeLa cells assessed as inhibition of virus-induced cytopathicity. The class given is functional, organism-based. Put shortly: as §1
Data set [15] has as its system Coxsackievirus B4. Kind of data set: Antiviral activity against Coxsackievirus B4 infected in human HeLa cells assessed as inhibition of virus-induced cytopathicity. The class given is functional, organism-based. Put shortly: as §1
Data set [16] has as its system Influenza A virus H3N2. The experiment in a line: Antiviral activity against Influenza A virus H3N2 infected in MDCK cells assessed as inhibition of virus-induced cytopathicity. In kind it is functional, organism-based. Put shortly:
(§2)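 Confluent monolayers in 96-well plates were inoculated with 100 CCID50 of virus in the presence of varying concentrations of compound. Read-out was inhibition of virus-induced cytopathicity, compared with untreated infected cultures. Cytotoxicity was judged microscopically or by MTT viability staining.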

The test system of data set [17] is Vesicular stomatitis virus. Kind of data set: Antiviral activity against Vesicular stomatitis virus infected in human HeLa cells assessed as inhibition of virus-induced cytopathicity. The class given is functional, organism-based. Put shortly:
as §2

In data set [18] the test system is Influenza A virus. The experiment in a line: Antiviral activity against influenza A virus H1N1 infected in MDCK cells assessed as inhibition of virus-induced cytopathicity. The class given is functional, organism-based. Put shortly:
as §2

Data set [19] deals with Punta Toro virus. Kind of data set: Antiviral activity against Punta Toro virus infected in African green monkey Vero cells assessed as inhibition of virus-induced cytopathicity. The class given is functional, organism-based. Put shortly: as §1
In data set [20] the test system is Coxsackievirus B4. Kind of data set: Antiviral activity against Coxsackievirus B4 infected in African green monkey Vero cells assessed as inhibition of virus-induced cytopathicity. In kind it is functional, organism-based. Put shortly:
as §1

In data set [21] the test system is Sindbis virus. Kind of data set: Antiviral activity against Sindbis virus infected in African green monkey Vero cells assessed as inhibition of virus-induced cytopathicity. The class given is functional, organism-based.
Data set [22] deals with Mammalian orthoreovirus 1. Kind of data set: Antiviral activity against Reovirus 1 infected in African green monkey Vero cells assessed as inhibition of virus-induced cytopathicity. The class given is functional, organism-based. Put shortly: as §1
Data set [23] relates to Human respirovirus 3. Kind of data set: Antiviral activity against parainfluenza virus 3 infected in African green monkey Vero cells assessed as inhibition of virus-induced cytopathicity. The class given is functional, organism-based. Put shortly: as §1
Data set [24] concerns Human alphaherpesvirus 1. The experiment in a line: Antiviral activity against thymidine kinase-negative acyclovir-resistant HSV-1 KOS infected in HEL cells assessed as inhibition of virus-induced cytopathicity. The class given is functional, organism-based. Put shortly: as §2
The subject of data set [25] is Vesicular stomatitis virus. The experiment in a line: Antiviral activity against Vesicular stomatitis virus infected in HEL cells assessed as inhibition of virus-induced cytopathicity. In kind it is functional, organism-based. Put shortly: as §2
The test system of data set [26] is Vaccinia virus. The experiment in a line: Antiviral activity against Vaccinia virus infected in HEL cells assessed as inhibition of virus-induced cytopathicity. The class given is functional, organism-based. To be noted: Orthopoxvirus vaccinia. Put shortly:
as §2

For orientation: solubility means the concentration that dissolves in the medium under given conditions. What is called logD is the decadic logarithm of the distribution of all forms, ionised or not, between an organic phase and buffer at a given pH. One may read the CC50 as the concentration giving 50% cytotoxicity. One may read the pIC50 as the negative decadic logarithm of the IC50, by convention in mol/L. As for `Clc1ccc2c(NCCCCCCCNc3nccc(Cl)n3)ccnc2c1`, the inhibition entry in data set [1], in data set [2], in data set [9], in [10], in data set [11] and in data set [12] was “inactive” in each case. The inhibition entry in data set [13], in [14], in [15], in [16], in data set [17] and in data set [18] was “inactive” each time. Besides, the inhibition result in [19], in data set [20], in data set [21], in data set [22], in [23] and in data set [24] was “inactive” each time. Further, the inhibition result in [25] and in data set [26] was “inactive” throughout. Besides, the solubility in data set [3] stood at 1.92 µM (≈ 0.776 µg/mL); in data set [5], 0.13 µM (≈ 0.0526 µg/mL). In addition, the logD at 24 h in [4] is 1.16. The CC50 in data set [6] is greater than 100 µM. Besides, the MCC in data set [7] turned out to be 4 µM. Further, in [8], the pIC50 is 6.42.
For the molecule `Clc1ccc2c(NCCNc3ccnc(Cl)n3)ccnc2c1`, the inhibition result in [1], in [2], in data set [9], in data set [10], in data set [11] and in [12] was “inactive” each time. Besides, the inhibition result in data set [13], in data set [14], in [15], in data set [16], in data set [17] and in [18] was “inactive” in each case. In addition, the inhibition result in [19], in data set [20], in data set [21], in data set [22], in data set [23] and in data set [24] was “inactive” each time. Besides, the inhibition entry in [25] and in data set [26] was “inactive” each time. The solubility in data set [3] amounted to 2.09 µM (≈ 0.698 µg/mL); in [5] it was 0.68 µM (≈ 0.227 µg/mL). The molecule further displayed a logD at 24 h in [4] of 0.489. The CC50 in data set [6] was greater than 100 µM. Moreover, the MCC in data set [7] was determined as 4 µM. In addition, the pIC50 in [8] was 5.84.
As for `CS(=O)(=O)c1ccc(-c2cnc(N)c(-c3ccc(C(F)(F)F)nc3)c2)cc1` [MMV-048], the pIC50 in data set [8] was 8.05.
As to `Clc1ccnc(N2CCOCC2)n1`, the inhibition result in data set [1], in [2], in [9], in [10], in [11] and in data set [12] was “inactive” in each case. Moreover, the inhibition entry in data set [13], in [14], in [15], in [16], in data set [17] and in [18] was “inactive” throughout. Also, the inhibition result in [19], in [20], in [21], in [22], in [23] and in data set [24] was “inactive” throughout. The inhibition result in data set [25] and in [26] was “inactive” each time. In addition, the solubility amounted to 12.1 µM (≈ 2.42 µg/mL) in [3] and 9 µM (≈ 1.8 µg/mL) in data set [5]. Moreover, in [4], the logD at 24 h came to 0.13. Moreover, the CC50 in data set [6] is greater than 100 µM. Besides, in [7], the MCC was greater than 100 µM. For the same molecule, the pIC50 in data set [8] is 4.82.
On to `Clc1ccc2c(NCCCCCCCCCCNc3nccc(Cl)n3)ccnc2c1`, for which the inhibition entry in data set [1], in data set [2], in data set [9], in [10], in data set [11] and in [12] was “inactive” throughout. The inhibition entry in data set [13], in data set [14], in data set [15], in data set [16], in data set [17] and in [18] was “inactive” throughout. Besides, the inhibition entry in data set [19], in data set [20], in data set [21], in [22], in [23] and in data set [24] was “inactive” throughout. The inhibition result in [25] and in data set [26] was “inactive” in each case. In addition, the solubility in [3] is 6.82 µM (≈ 3.04 µg/mL); in data set [5], 0.07 µM (≈ 0.0312 µg/mL). In [4], this molecule came in with a logD at 24 h of 1.99. In addition, in data set [6], the CC50 came to 4.4 µM. Also, in data set [7], the MCC turned out to be 4 µM. The pIC50 in data set [8] was 5.48.
As to `C[C@H]1[C@H](OC(=O)CCC(=O)O)O[C@@H]2O[C@@]3(C)CC[C@H]4[C@H](C)CC[C@@H]1[C@@]24OO3` [ARTESUNATE], the pIC50 in data set [8] was 8.20.
Turning to `Clc1ccc2c(NCCCCCCCCCCCCNc3nccc(Cl)n3)ccnc2c1`, the inhibition result in [1], in data set [2], in data set [9], in data set [10], in data set [11] and in data set [12] was “inactive” throughout. Further, the inhibition entry in [13], in data set [14], in data set [15], in [16], in data set [17] and in [18] was “inactive” throughout. Moreover, the inhibition result in data set [19], in data set [20], in data set [21], in data set [22], in data set [23] and in data set [24] was “inactive” in each case. Also, the inhibition entry in data set [25] and in data set [26] was “inactive” each time. For the same molecule, the solubility in data set [3] amounted to 19.4 µM (≈ 9.2 µg/mL); in data set [5], 0.05 µM (≈ 0.0237 µg/mL). In data set [4], this molecule showed a logD at 24 h of 2.59. In [6], the CC50 amounted to 19 µM. In addition, the MCC in data set [7] stood at 20 µM. Besides, in data set [8], the pIC50 was 5.37.
